Reference: ChEMBL document CHEMBL1142866, “Synthesis and preliminary evaluation of 18F- or 11C-labeled bicyclic nucleoside analogues as potential probes for imaging varicella-zoster virus thymidine kinase gene expression using positron emission tomography” (J Med Chem, 2007)
Active and inactive are the calls of the source. No cut-off for these calls is given here.

Key:
[1] = Inhibition of recombinant VZV TK assessed as [CH3-H3]dThd phosphorylation; design: species or system Human alphaherpesvirus 3
Summary of the method: (§1)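 Purified recombinant VZV TK (7.75 ng), HSV-1 TK (226 ng) or cytosolic TK-1 (455 ng). Buffer: 50 mM Tris-HCl pH 8.0, 2.5 mM MgCl2, 10 mM DTT, 2.5 mM ATP, 1.0 mg/mL BSA, 10 mM NaF, 1 µM [CH3-3H]dThd final. Incubated 30 min at 37 °C (linear range) with graded compound concentrations. Product caught on DE-81 disks, washed, scintillation-counted. IC50 is 50% inhibition of dThd phosphorylation.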

OST [2] = assay: Cytotoxicity against OST cells expressing HSV1 TK; type: cell-based; conditions: human
Summary of the method: (§2)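 OST TK- control cells and OST TK- cells expressing HSV-1 TK or VZV TK were cultured 5 days with graded compound concentrations. Cells were then trypsinized and counted on a Coulter counter. CC50 is the concentration in µM that reduces cell number by 50%.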

OST [3] = assay: Cytotoxicity against OST cells expressing VZV TK; type: cell-based; conditions: human; summary of the method: as §2
[4] = biological target: T1, Thymidine kinase, cytosolic (Homo sapiens, UniProt P04183); assay: Inhibition of recombinant cytosolic TK-1 assessed as [CH3-H3]dThd phosphorylation; summary of the method: as §1
T1 sequence (P04183 whole entry): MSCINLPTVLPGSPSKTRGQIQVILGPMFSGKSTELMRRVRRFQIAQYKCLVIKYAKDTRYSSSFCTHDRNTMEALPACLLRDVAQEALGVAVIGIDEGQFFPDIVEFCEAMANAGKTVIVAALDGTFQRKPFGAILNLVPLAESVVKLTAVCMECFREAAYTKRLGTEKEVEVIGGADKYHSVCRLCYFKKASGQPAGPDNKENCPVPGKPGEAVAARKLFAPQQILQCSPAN

Thymidine kinase = biological target: T2, Thymidine kinase (Human alphaherpesvirus 1, UniProt Q9QNF7); assay: Inhibition of recombinant HSV-1 TK assessed as [CH3-H3]dThd phosphorylation; summary of the method: as §1
T2 sequence (Q9QNF7 whole entry): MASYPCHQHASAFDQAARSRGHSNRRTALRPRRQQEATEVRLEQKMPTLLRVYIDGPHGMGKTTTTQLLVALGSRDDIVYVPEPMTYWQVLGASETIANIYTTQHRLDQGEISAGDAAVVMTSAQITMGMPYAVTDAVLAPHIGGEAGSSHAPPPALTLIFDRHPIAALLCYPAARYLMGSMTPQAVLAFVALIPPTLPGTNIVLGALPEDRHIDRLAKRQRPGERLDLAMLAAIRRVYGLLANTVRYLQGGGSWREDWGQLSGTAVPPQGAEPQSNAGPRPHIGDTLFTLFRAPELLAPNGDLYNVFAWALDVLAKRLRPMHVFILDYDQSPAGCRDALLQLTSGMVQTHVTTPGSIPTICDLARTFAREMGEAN

OST [5] = assay: Cytostatic activity against OST TK-/HSV1 TK+ cells at 0.038 uM; type: functional, cell-based; conditions: Homo sapiens; summary of the method: as §2

Compound	IC50 [1] [µM]	Activity (OST [2])	Activity (OST [3])	IC50 [4] [µM]	IC50 (Thymidine kinase) [µM]	Activity (OST [5])
O=c1nc2oc(-c3cccc(O)c3)cc2cn1[C@H]1C[C@H](O)[C@@H](CO)O1	2.6	Not Active	Not Active	> 500	> 500	–
Nc1nc(O)c2ncn(CCC(CO)CO)c2n1 [PENCICLOVIR]	> 50	–	–	–	–	Active
